Experimental data reported in article PMC8028158 (ACS Omega, 2021).
“Also recorded” adds a separate entry of the source.

What was measured:
human TRPC3 = biological target: T1, human TRPC3 (Homo sapiens, UniProt Q13507); assay: Fluorescence Ca2+ assay in TRPC3-HEK293 cells; format: cell-based
T1 sequence (Q13507 1-921): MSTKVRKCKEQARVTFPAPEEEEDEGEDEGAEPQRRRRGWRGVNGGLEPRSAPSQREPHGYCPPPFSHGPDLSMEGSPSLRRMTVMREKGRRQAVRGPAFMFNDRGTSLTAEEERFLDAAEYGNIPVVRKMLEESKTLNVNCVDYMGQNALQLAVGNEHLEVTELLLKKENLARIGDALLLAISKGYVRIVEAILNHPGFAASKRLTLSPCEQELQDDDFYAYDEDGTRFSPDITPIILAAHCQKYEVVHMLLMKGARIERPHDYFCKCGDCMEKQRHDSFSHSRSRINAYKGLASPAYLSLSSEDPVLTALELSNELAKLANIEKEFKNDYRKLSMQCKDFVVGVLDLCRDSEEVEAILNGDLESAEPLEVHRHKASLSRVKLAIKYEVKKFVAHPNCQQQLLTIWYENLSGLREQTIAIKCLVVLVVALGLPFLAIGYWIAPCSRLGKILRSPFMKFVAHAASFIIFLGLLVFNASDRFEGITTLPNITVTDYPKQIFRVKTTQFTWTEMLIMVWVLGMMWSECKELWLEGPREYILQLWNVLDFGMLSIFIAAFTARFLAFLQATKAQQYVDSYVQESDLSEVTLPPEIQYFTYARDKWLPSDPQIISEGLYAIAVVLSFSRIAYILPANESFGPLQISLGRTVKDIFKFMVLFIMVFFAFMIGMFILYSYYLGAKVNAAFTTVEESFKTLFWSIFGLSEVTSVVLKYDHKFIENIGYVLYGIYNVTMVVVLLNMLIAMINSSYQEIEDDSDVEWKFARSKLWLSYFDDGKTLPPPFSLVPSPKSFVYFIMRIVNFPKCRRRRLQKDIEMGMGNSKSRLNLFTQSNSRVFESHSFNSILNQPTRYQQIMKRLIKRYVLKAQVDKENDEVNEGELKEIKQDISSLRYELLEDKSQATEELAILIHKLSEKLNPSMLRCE

mouse TRPC5 = biological target: T2, mouse TRPC5 (Mus musculus, UniProt Q9QX29); assay: Selectivity Ca2+ assay in TRPC5-expressing HEK293 cells; format: cell-based; conditions: 1s 50 μM; induced by 100 μM CCh; Fluo-8
T2 sequence (Q9QX29 1-975): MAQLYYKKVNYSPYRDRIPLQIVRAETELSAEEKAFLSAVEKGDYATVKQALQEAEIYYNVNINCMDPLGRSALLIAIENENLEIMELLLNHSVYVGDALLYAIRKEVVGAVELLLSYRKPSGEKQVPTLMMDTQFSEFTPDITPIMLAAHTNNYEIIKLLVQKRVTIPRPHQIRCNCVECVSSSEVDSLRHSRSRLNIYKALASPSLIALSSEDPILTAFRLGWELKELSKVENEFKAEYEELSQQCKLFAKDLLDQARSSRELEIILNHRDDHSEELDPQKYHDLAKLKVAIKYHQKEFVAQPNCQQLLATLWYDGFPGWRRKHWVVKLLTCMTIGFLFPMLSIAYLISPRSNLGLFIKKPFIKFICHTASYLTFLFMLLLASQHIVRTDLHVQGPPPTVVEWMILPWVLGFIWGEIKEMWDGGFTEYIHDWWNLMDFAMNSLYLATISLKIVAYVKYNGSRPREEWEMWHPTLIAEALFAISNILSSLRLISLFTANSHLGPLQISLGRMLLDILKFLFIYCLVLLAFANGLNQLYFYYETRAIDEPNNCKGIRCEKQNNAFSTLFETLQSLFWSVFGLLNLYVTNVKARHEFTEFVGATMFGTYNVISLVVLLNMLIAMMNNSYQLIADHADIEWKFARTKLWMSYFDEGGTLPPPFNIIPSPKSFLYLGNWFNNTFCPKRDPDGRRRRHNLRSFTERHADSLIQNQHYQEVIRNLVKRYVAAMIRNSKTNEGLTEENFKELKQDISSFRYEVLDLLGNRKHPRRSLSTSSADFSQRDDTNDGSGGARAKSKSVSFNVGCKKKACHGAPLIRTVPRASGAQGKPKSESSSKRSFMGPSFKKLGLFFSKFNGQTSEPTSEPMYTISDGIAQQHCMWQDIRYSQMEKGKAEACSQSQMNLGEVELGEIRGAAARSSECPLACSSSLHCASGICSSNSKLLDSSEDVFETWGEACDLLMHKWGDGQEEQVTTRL

TRPV3 = biological target: T3, TRPV3 (Homo sapiens, UniProt Q8NET8); assay: Selectivity Ca2+ assay in TRPV3-expressing HEK293 cells; format: cell-based; conditions: 1s 50 μM; Fluo-8
T3 sequence (Q8NET8 1-790): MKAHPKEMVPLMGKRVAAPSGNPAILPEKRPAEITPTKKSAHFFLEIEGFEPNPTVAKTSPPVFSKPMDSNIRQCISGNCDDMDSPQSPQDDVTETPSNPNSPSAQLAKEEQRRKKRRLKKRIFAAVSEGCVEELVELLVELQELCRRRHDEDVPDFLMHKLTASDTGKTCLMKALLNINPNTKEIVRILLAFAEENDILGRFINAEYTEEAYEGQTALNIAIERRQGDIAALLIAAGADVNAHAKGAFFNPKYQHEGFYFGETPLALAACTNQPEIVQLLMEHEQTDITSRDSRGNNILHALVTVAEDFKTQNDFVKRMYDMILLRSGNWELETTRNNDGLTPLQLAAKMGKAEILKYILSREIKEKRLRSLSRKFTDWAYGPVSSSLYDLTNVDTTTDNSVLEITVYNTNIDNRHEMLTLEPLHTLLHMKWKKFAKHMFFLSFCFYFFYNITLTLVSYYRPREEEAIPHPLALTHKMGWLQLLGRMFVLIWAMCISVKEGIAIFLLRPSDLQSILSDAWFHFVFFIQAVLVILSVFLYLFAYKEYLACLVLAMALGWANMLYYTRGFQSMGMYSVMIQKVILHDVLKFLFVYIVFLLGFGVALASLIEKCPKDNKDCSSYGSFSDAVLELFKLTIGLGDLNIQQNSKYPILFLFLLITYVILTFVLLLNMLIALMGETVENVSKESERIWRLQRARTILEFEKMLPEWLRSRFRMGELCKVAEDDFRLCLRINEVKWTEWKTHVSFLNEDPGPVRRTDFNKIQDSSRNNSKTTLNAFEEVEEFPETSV

MKN-45 cells = assay: Wound-healing migration assay; format: cell-based, human; conditions: 5 μM, 24 h
Procedure, shortened: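 MKN-45 cells were seeded and cultured overnight, then scratched with a pipette tip and treated with test compound. The wound was imaged at 0 and 24 h. The width of the cell-free zone was measured at six positions, and relative migration distance was calculated. A positive-control compound was run alongside.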

COc1cccc2sc(N(CCN(C)C)C(=O)c3ccc4c(c3)CCCC4)nc12 [Compound 1s, N-(2-(dimethylamino)ethyl)-N-(4-methoxybenzo[d]thiazol-2-yl)-5,6,7,8-tetrahydronaphthalene-2-carboxamide]
IC50 (human TRPC3): 3.3 ± 0.13 µM | Effect on agonist-induced Ca2+ response, TRPC5 (mouse TRPC5): did not significantly affect; also recorded: no effect | Effect on agonist-induced Ca2+ response, TRPV3 (TRPV3): did not significantly affect | MKN-45 cell migration (wound healing) (MKN-45 cells): inhibited the MKN-45 cell migration
